In ChEMBL document CHEMBL1124143, “Nonisomerizable analogues of (Z)- and (E)-4-hydroxytamoxifen. Synthesis and endocrinological properties of substituted diphenylbenzocycloheptenes” (1988):

Experiments:
MCF7 [1] = test: Inhibition of MCF-7 human mammary tumor cell proliferation at 1*10e-8M; assay type: functional
Summary of the method: (§1)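 MCF-7 cells were plated at 5000 cells/mL. […] Cell number was read as colour intensity at 540 nm. Values are means of optical density from four separate cultures, […]. Statistics were one-way ANOVA with Newman-Keuls test.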

MCF7 [2] = test: Inhibition of 1*10e-7 M estradiol induced proliferation of MCF-7 human mammary tumor cells at 1*10e-7 M; assay type: functional; summary of the method: as §1
MCF7 [3] = test: Inhibition of 1*10e-7 M estradiol induced proliferation of MCF-7 human mammary tumor cells at 1*10e-6 M; assay type: functional; summary of the method: as §1
MCF7 [4] = test: Inhibition of MCF-7 human mammary tumor cell proliferation at 1*10e-7 M; assay type: functional; summary of the method: as §1
MCF7 [5] = test: Inhibition of MCF-7 human mammary tumor cell proliferation at 1*10e-6 M; assay type: functional; summary of the method: as §1
MCF7 [6] = test: (§2) Inhibition of 1*10e-8M estradiol induced proliferation of MCF-7 human mammary tumor cells; assay type: functional; summary of the method: as §1
MCF7 [7] = test: Inhibition of 1*10e-7 M estradiol induced proliferation of MCF-7 human mammary tumor cells at 1*10e-8M; assay type: functional; summary of the method: as §1
MCF7 [8] = test: Inhibition of MCF-7 human mammary tumor cell proliferation; assay type: functional; summary of the method: as §1
[9] = molecular target: T1, Estrogen receptor (Rattus norvegicus) (UniProt P06211+Q62986); test: In vivo anti-uterotrophic effect in 0.2 ug estradiol benzoate stimulated immature rats at 20 ug; assay type: functional, organism-based
Summary of the method: (§3)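 Immature female Sprague-Dawley rats got daily subcutaneous injections of compound in 0.1 mL peanut oil for 3 days and were killed on day 4. Read-out was uterine weight (mg).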

[10] = molecular target: T1, Estrogen receptor (Rattus norvegicus); test: In vivo anti-uterotrophic effect in 0.2 ug estradiol benzoate stimulated immature rats at 10 ug; assay type: functional, organism-based; summary of the method: as §3
MCF7 [11] = test: as §2; assay type: functional; summary of the method: as §1; remark: listed apart in the source
MCF7 [12] = test: Inhibition of MCF-7 human mammary tumor cell proliferation 1*10e-7 M; assay type: functional; summary of the method: as §1
MCF7 [13] = test: Inhibition of 1*10e-8M estradiol induced proliferation of MCF-7 human mammary tumor cells at 1*10e-7 M; assay type: functional; summary of the method: as §1
[14] = molecular target: T1, Estrogen receptor (Rattus norvegicus); test: In vivo anti-uterotrophic effect in 0.2 ug estradiol benzoate stimulated immature rats at 5 ug; assay type: functional, organism-based; summary of the method: as §3
[15] = molecular target: Estrogen receptor (Homo sapiens) (UniProt Q92731+P03372); test: Inhibition of [3H]estradiol binding to Estrogen receptor of MCF-7 cell lysate […]; assay type: cell-based
[16] = molecular target: T1, Estrogen receptor (Rattus norvegicus); test: In vivo anti-uterotrophic effect in 0.2 ug estradiol benzoate stimulated immature rats at 50 ug; assay type: functional, organism-based; summary of the method: as §3
[17] = molecular target: T1, Estrogen receptor (Rattus norvegicus); test: In vivo anti-uterotrophic effect in 0.2 ug estradiol benzoate stimulated immature rats at 12.5 ug; assay type: functional, organism-based; summary of the method: as §3
[18] = molecular target: T1, Estrogen receptor (Rattus norvegicus); test: In vivo anti-uterotrophic effect in 0.2 ug estradiol benzoate stimulated immature rats at 25 ug; assay type: functional, organism-based; summary of the method: as §3
[19] = molecular target: T1, Estrogen receptor (Rattus norvegicus); test: In vivo uterotrophic effect in estradiol stimulated immature rats; assay type: functional, organism-based; summary of the method: as §3

## CN(C)CCOc1ccc2c(c1)CCCC(c1ccccc1)=C2c1ccc(O)cc1
MCF7 [1]
  Optical density: 0.44
MCF7 [2]
  Optical density: 0.566
MCF7 [3]
  Optical density: 0.363
MCF7 [4]
  Optical density: 0.328
MCF7 [5]
  Optical density: 0.162
MCF7 [6]
  Optical density: 0.707
MCF7 [7]
  Optical density: 0.659
MCF7 [8]
  Optical density: 0.337

## CN(C)CCOc1ccc(C2=C(c3ccccc3)CCCc3cc(O)ccc32)cc1
[9]
  Uterine weight: 71
[10]
  Uterine weight: 72
MCF7 [11]
  Optical density: 0.52
MCF7 [1]
  Optical density: 0.126
MCF7 [12]
  Optical density: 0.066
MCF7 [13]
  Optical density: 0.147
MCF7 [3]
  Optical density: 0.068
[14]
  Uterine weight: 75
[15]
  relative binding affinity (RBA): 1.5
MCF7 [5]
  Optical density: 0.083
MCF7 [6]
  Optical density: 0.727
MCF7 [8]
  Optical density: 0.417

## CN(C)CCOc1ccc(C2=C(c3ccccc3)CCCc3ccccc32)cc1
[16]
  Uterine weight: 77
[17]
  Uterine weight: 92
[18]
  Uterine weight: 75

## C[C@]12CC[C@@H]3c4ccc(OC(=O)c5ccccc5)cc4CC[C@H]3[C@@H]1CC[C@@H]2O
[19]
  Uterine weight: 108
